According to ChEMBL document CHEMBL4402584, “Lead Optimization of Phthalazinone Phosphodiesterase Inhibitors as Novel Antitrypanosomal Compounds” (J Med Chem, 2020):
pIC50, pKi: −log10 of the molar value.

Assays:
Trypanosoma brucei = assay: Antitrypanosomal activity against Trypanosoma brucei Squib 427 assessed as reduction in parasite growth incubated for 72 hrs by resazurin dye based fluorimetric analysis; type: functional, organism-based; conditions: Squib 427, 72 h
[1] = Cytotoxicity against human MRC5 SV2 cells assessed as reduction in cell viability incubated for 72 hrs by resazurin dye based fluorimetric assay; conditions: MRC-5 SV2, 72 h
How it was run: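 MRC-5 SV2 fibroblasts grown in Earl's MEM with 5% FBSi, L-glutamine and bicarbonate; 1×10^4 cells/well treated 72 h at 37 °C, 5% CO2; resazurin viability read fluorimetrically (ex 550, em 590 nm). Five 4-fold dilutions from a 64 µM top concentration; IC50 derived from % viability reduction vs untreated wells; tamoxifen as reference.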

[2] = biological target: 3',5'-cyclic-AMP phosphodiesterase 4D (Homo sapiens, UniProt Q08499); assay: Inhibition of human PDE4D2 expressed in Escherichia coli BL21 (DE3) using cAMP as substrate by PDELight HTS cAMP phosphodiesterase Kit based
How it was run: (§1)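 Recombinant catalytic domains, His-tag purified, then ion exchange and size exclusion, were tested with the PDELight HTS cAMP kit in stimulation buffer (50 mM Hepes, 100 mM NaCl, 10 mM MgCl2, 0.5 mM EDTA, 0.05 mg/ml BSA, pH 7.5). Dose-response curves gave Ki, expressed as pKi = −log10(Ki ÷ 1000000).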

[3] = biological target: T1, Class 1 phosphodiesterase PDEB1 (Trypanosoma brucei, UniProt Q8WQX9); assay: Inhibition of Trypanosoma brucei PDEB1 (565 to 918 residues) expressed in Escherichia coli BL21 (DE3) using cAMP as substrate by PDELight HTS cAMP phosphodiesterase Kit based; how it was run: as §1
T1 sequence (Q8WQX9 whole entry): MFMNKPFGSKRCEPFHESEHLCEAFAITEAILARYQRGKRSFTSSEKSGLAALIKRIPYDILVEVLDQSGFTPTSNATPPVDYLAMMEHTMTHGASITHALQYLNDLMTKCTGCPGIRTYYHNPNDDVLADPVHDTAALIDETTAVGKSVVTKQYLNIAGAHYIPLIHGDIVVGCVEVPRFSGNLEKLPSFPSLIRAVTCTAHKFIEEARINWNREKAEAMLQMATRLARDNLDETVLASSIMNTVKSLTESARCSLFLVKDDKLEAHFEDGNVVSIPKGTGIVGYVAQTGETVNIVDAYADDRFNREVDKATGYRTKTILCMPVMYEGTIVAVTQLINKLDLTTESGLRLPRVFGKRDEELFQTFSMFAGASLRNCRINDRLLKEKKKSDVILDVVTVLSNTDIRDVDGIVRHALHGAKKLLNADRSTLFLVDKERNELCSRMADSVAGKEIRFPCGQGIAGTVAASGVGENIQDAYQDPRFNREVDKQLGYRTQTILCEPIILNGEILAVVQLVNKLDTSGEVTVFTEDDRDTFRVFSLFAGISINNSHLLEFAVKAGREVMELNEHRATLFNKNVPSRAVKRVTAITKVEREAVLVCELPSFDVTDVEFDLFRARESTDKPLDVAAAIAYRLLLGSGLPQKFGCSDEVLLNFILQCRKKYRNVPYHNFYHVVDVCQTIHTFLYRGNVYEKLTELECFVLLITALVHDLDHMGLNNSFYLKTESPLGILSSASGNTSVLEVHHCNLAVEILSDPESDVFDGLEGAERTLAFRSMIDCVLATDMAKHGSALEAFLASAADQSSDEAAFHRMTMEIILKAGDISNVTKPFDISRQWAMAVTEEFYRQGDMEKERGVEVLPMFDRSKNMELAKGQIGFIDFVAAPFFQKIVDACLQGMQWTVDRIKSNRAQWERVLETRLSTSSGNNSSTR

3',5'-cyclic-AMP phosphodiesterase 4D, sequence (Q08499 whole entry, the tested form may be a part): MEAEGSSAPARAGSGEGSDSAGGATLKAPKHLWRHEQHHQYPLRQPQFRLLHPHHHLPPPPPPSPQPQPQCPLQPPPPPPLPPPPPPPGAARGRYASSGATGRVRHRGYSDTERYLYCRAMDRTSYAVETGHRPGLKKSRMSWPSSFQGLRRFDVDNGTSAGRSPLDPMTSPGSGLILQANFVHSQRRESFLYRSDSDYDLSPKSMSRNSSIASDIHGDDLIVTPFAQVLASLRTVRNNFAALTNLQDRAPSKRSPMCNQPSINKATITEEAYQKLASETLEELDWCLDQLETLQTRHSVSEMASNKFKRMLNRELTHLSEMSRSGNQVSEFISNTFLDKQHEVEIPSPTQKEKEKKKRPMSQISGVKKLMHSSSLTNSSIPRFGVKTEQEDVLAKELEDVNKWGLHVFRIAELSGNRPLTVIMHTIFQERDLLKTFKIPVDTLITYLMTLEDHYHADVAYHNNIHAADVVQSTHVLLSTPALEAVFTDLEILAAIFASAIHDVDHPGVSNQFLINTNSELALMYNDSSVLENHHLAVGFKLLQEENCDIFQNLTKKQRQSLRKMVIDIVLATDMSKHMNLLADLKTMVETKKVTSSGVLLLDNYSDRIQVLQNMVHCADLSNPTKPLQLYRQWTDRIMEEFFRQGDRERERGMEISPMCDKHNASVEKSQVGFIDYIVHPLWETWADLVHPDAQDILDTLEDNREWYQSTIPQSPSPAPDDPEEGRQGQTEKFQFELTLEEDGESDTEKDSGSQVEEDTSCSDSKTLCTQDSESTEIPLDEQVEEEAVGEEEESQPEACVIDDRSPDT

With `COc1ccc(C2=NN(C3CN(c4ncnc5ccsc45)C3)C(=O)[C@@H]3CC=CC[C@H]23)cc1OC` the pIC50 (Trypanosoma brucei) was 4.82, the pIC50 [1] was 4.19 and the pKi [2] was 9.25. It also gave a pKi [3] of 6.54.

Work on `CC1(C)CC(=O)N(CC(=O)N2CCC(N3N=C(c4ccc(OC(F)F)c(OC(F)F)c4)[C@H]4CC=CC[C@H]4C3=O)CC2)C(=O)C1` yielded a pIC50 (Trypanosoma brucei) of 6.00, a pIC50 [1] of 4.19 and a pKi [2] of 9.52. It also gave a pKi [3] of 6.39.

With `COc1ccc(-c2nn(C3CCN(c4nc(N)nc5sccc45)CC3)c(=O)n3ccnc23)cc1OC` the pIC50 (Trypanosoma brucei) was 4.19, the pIC50 [1] was 4.19 and the pKi [3] was < 4.74.

In the case of `COc1ccc(-c2n[nH]c(=O)n3ccnc23)cc1OC`, the pIC50 (Trypanosoma brucei) was 4.19, the pIC50 [1] was 4.19 and the pKi [3] was < 4.50.

In the case of `CC1(C)CC(=O)N(CC(=O)N2CCC(N3N=C(c4ccc(F)cc4)[C@H]4CC=CC[C@H]4C3=O)CC2)C(=O)C1` (relative stereo), the pIC50 (Trypanosoma brucei) was 4.19, the pIC50 [1] was 4.53 and the pKi [2] was 9.92. For the same compound, the pKi [3] was 7.11.

For `COc1ccc(C2=NN(C3CCN(c4nc(N)nc5sccc45)CC3)C(=O)[C@@H]3CC=CC[C@H]23)cc1OC`, the pIC50 (Trypanosoma brucei) was 6.33, the pIC50 [1] was 4.19 and the pKi [2] was 9.45. For the same compound, the pKi [3] was 7.37.

`COc1ccc(C2=NN(C3CCN(c4ncnc5ccsc45)CC3)C(=O)[C@@H]3CC=CC[C@H]23)cc1OC` showed a pIC50 (Trypanosoma brucei) of 6.43, a pIC50 [1] of 5.14 and a pKi [2] of 9.63. It also gave a pKi [3] of 7.18.

For `COc1ccc(C2=NN(C3CN(C(=O)CN4C(=O)CC(C)(C)CC4=O)C3)C(=O)[C@@H]3CC=CC[C@H]23)cc1OC`, the pIC50 (Trypanosoma brucei) was 5.74, the pIC50 [1] was 4.19 and the pKi [2] was 9.41. It also gave a pKi [3] of 6.99.

With `CC1(C)CC(=O)N(CC(=O)N2CCC(N3N=C(c4ccc(F)c(F)c4)[C@H]4CC=CC[C@H]4C3=O)CC2)C(=O)C1` (relative stereo) the pIC50 (Trypanosoma brucei) was 4.32, the pIC50 [1] was 4.51 and the pKi [3] was < 5.01.

In the case of `COc1ccc(C2=NN(C3CCN(C(=O)CN4C(=O)CC(C)C4=O)CC3)C(=O)[C@@H]3CC=CC[C@H]23)cc1OC` (stereo not given in full), the pIC50 (Trypanosoma brucei) was 5.74, the pIC50 [1] was 4.19 and the pKi [2] was 9.77. It also gave a pKi [3] of 7.12.

Work on `COc1ccc(C2=NN(C3CCN(c4ccnc(N)n4)CC3)C(=O)[C@@H]3CC=CC[C@H]23)cc1OC` yielded a pIC50 (Trypanosoma brucei) of 5.44, a pIC50 [1] of 5.41 and a pKi [2] of 9.29. The pKi [3] was 6.59.

`COc1ccc(C2=NN(C3CN(C(=O)CN4C(=O)CC5(CCCC5)CC4=O)C3)C(=O)[C@@H]3CC=CC[C@H]23)cc1OC` showed a pIC50 (Trypanosoma brucei) of 5.60, a pIC50 [1] of 4.19 and a pKi [2] of 9.17. For the same compound, the pKi [3] was 6.77.

For `COc1ccc(-c2ccc(=O)n(C3CCN(c4nc(N)nc5sccc45)CC3)n2)cc1OC`, the pIC50 (Trypanosoma brucei) was 5.11, the pIC50 [1] was 4.95 and the pKi [3] was < 5.43.

Compound `COc1ccc(C2=NN(C3CCN(c4nccc(N)n4)CC3)C(=O)[C@@H]3CC=CC[C@H]23)cc1OC` has a pIC50 (Trypanosoma brucei) of 5.73, a pIC50 [1] of 4.76 and a pKi [2] of 9.50. It also gave a pKi [3] of 6.96.

`COc1ccc(C2=NN(C3CCN(C(=O)CN4C(=O)CC(Cc5ccccc5)C4=O)CC3)C(=O)[C@@H]3CC=CC[C@H]23)cc1OC` (stereo not given in full) gave a pIC50 (Trypanosoma brucei) of 4.19, a pIC50 [1] of 4.19 and a pKi [2] of 9.50. It also gave a pKi [3] of 7.01.

For `COc1ccc(C2=NN(C3CCN(C(=O)CN4C(=O)CC5(CCCCC5)CC4=O)CC3)C(=O)[C@@H]3CCCC[C@H]23)cc1OC`, the pIC50 [1] was 5.07 and the pKi [3] was < 5.01.

In the case of `CC1(C)CC(=O)N(CC(=O)N2CCC(N3N=C(c4ccc(F)c(F)c4)[C@H]4CCCC[C@H]4C3=O)CC2)C(=O)C1`, the pIC50 (Trypanosoma brucei) was 4.34, the pIC50 [1] was 4.37 and the pKi [3] was < 4.65.

With `COc1ccc(C2=NN(C3CCN(c4nc(N)nc5sccc45)CC3)C(=O)[C@@H]3CC=CC[C@H]23)cc1Cl` the pIC50 (Trypanosoma brucei) was 5.70, the pIC50 [1] was 4.19 and the pKi [2] was 7.52. It also gave a pKi [3] of 6.08.

With `O=C(CN1C(=O)CC2(CCCC2)CC1=O)N1CCC(N2N=C(c3ccc(F)cc3)[C@H]3CC=CC[C@H]3C2=O)CC1` (relative stereo) the pIC50 (Trypanosoma brucei) was 4.49, the pIC50 [1] was 4.39 and the pKi [3] was < 4.78.

For `COc1ccc(C2=NN(C3CCN(c4ncnc5ccsc45)CC3)C(=O)C2(C)C)cc1OC`, the pIC50 (Trypanosoma brucei) was 4.49, the pIC50 [1] was 4.60 and the pKi [3] was < 5.69.

In the case of `COc1ccc(C2=NN(C3CCN(c4ncc5ccccc5n4)CC3)C(=O)[C@@H]3CC=CC[C@H]23)cc1OC`, the pIC50 (Trypanosoma brucei) was 5.77, the pIC50 [1] was 4.19 and the pKi [2] was 9.23. The pKi [3] was 6.19.

With `O=C(CN1C(=O)CC2(CCCCC2)CC1=O)N1CCC(N2N=C(c3ccc(F)cc3)[C@H]3CC=CC[C@H]3C2=O)CC1` (relative stereo) the pIC50 (Trypanosoma brucei) was 4.99, the pIC50 [1] was 4.19 and the pKi [3] was < 5.02.

Compound `COc1ccc(C2=NN(C3CCN(c4ncc5sccc5n4)CC3)C(=O)[C@@H]3CC=CC[C@H]23)cc1OC` has a pIC50 (Trypanosoma brucei) of 5.64, a pIC50 [1] of 4.19 and a pKi [2] of 8.59. It also gave a pKi [3] of 6.16.

`O=C(CN1C(=O)CC2(CCCCC2)CC1=O)N1CCC(N2N=C(c3ccc(OC(F)F)c(OC(F)F)c3)[C@H]3CC=CC[C@H]3C2=O)CC1` showed a pIC50 (Trypanosoma brucei) of 5.12, a pIC50 [1] of 4.19 and a pKi [2] of 8.79. It also gave a pKi [3] of 6.11.

In the case of `COc1ccc(C2=NN(C3CCN(c4nc(N)nc5ccccc45)CC3)C(=O)[C@@H]3CC=CC[C@H]23)cc1OC`, the pIC50 (Trypanosoma brucei) was 6.09, the pIC50 [1] was 5.11 and the pKi [2] was 9.81. It also gave a pKi [3] of 7.61.

With `COc1ccc(C2=NN(C3CCN(c4nc(N)nc5[nH]cnc45)CC3)C(=O)[C@@H]3CC=CC[C@H]23)cc1OC` the pIC50 (Trypanosoma brucei) was 5.77, the pIC50 [1] was 4.75 and the pKi [2] was 9.06. The pKi [3] was 6.98.

With `COc1ccc(C2=NN(C3CCN(c4nc(N)nc5sccc45)CC3)C(=O)[C@@H]3CCCC[C@H]23)cc1OC` the pIC50 (Trypanosoma brucei) was 6.02, the pIC50 [1] was 4.54 and the pKi [2] was 9.18. It also gave a pKi [3] of 7.03.

For `COc1ccc(-c2nn(C3CCNCC3)c(=O)n3ccnc23)cc1OC`, the pIC50 (Trypanosoma brucei) was 4.49, the pIC50 [1] was 4.19 and the pKi [3] was < 4.50.

With `O=C1[C@@H]2CC=CC[C@@H]2C(c2ccc(O)c(O)c2)=NN1C1CCN(c2ncnc3ccsc23)CC1` the pIC50 (Trypanosoma brucei) was 5.29, the pIC50 [1] was 4.60 and the pKi [2] was 7.20. For the same compound, the pKi [3] was 6.05.

`COc1ccc(C2=NN(C3CCN(c4nc(N)c5ccccc5n4)CC3)C(=O)[C@@H]3CC=CC[C@H]23)cc1OC` showed a pIC50 (Trypanosoma brucei) of 6.06, a pIC50 [1] of 5.13 and a pKi [2] of 8.61. It also gave a pKi [3] of 6.19.

With `COc1ccc(C2=NN(C3CN(c4nc(N)nc5sccc45)C3)C(=O)[C@@H]3CC=CC[C@H]23)cc1OC` the pIC50 (Trypanosoma brucei) was 5.11, the pIC50 [1] was 4.19 and the pKi [2] was 8.93. For the same compound, the pKi [3] was 6.56.

Work on `COc1ccc(C2=NN(C3CCN(c4ncnc5ccccc45)CC3)C(=O)[C@@H]3CC=CC[C@H]23)cc1OC` yielded a pIC50 (Trypanosoma brucei) of 6.58, a pIC50 [1] of 5.52 and a pKi [2] of 9.65. The pKi [3] was 6.19.

In the case of `O=C1[C@@H]2CC=CC[C@@H]2C(c2ccc(OC(F)F)c(O)c2)=NN1C1CCN(c2ncnc3ccsc23)CC1`, the pIC50 (Trypanosoma brucei) was 5.47, the pIC50 [1] was 4.19 and the pKi [3] was < 5.78.
